Data reported in ChEMBL document CHEMBL4014308, “Amphiphilic Tobramycin-Lysine Conjugates Sensitize Multidrug Resistant Gram-Negative Bacteria to Rifampicin and Minocycline” (J Med Chem, 2017).
Active and inactive are the calls of the source. No cut-off for these calls is given here.

How the values were obtained:
Enterococcus faecalis = test: Antibacterial activity against Enterococcus faecalis ATCC 29212 after 18 hrs by microtiter dilution assay; assay type: functional; conditions: ATCC 29212, 18 h
Outline: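 Broth microdilution per CLSI. Overnight culture adjusted to 0.5 McFarland in saline, diluted 1:50 in Mueller-Hinton broth, and added to an equal volume of 2-fold serial compound dilutions in MHB. Incubated 18 h at 37 °C. MIC taken as the lowest concentration with no visible growth.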

Pseudomonas aeruginosa [1] = test: Potentiation of minocycline-induced antibacterial activity against multidrug/extremely drug-resistant/colistin-resistant Pseudomonas aeruginosa isolate 91433 assessed as fold reduction in minocycline MIC at 4 ug/ml after 18 hrs by checkerboard assay relative to control; assay type: functional
Outline: (§1)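 Checkerboard in Mueller-Hinton broth, 10 × 7 matrix, with the adjuvant held at 4 µg/mL. Inoculum from a 0.5 McFarland suspension diluted 1:50; 18 h at 37 °C. Antibiotic MIC (lowest concentration with no growth) with adjuvant is compared with the antibiotic MIC alone, giving a fold reduction.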

Pseudomonas aeruginosa [2] = test: Potentiation of minocycline-induced antibacterial activity against multidrug/extremely drug-resistant/colistin-susceptible Pseudomonas aeruginosa isolate P264-104354 at 4 ug/ml after 18 hrs by checkerboard assay; assay type: functional
Outline: (§2)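 Checkerboard in Mueller-Hinton broth: antibiotic serially diluted along one axis and adjuvant along the other (10 × 7 matrix). Inoculum from a 0.5 McFarland saline suspension diluted 1:50 in MHB; 18 h at 37 °C, then plate read. MIC is the lowest concentration with no growth. FIC of each agent is its concentration in a no-growth well divided by its MIC alone; FIC index is the sum of both. FIC index ≤0.5 counts as synergy.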

Pseudomonas aeruginosa [3] = test: Potentiation of minocycline-induced antibacterial activity against multidrug/extremely drug-resistant/colistin-resistant Pseudomonas aeruginosa isolate 101243 assessed as fold reduction in minocycline MIC at 4 ug/ml after 18 hrs by checkerboard assay relative to control; assay type: functional; outline: as §1
Klebsiella pneumoniae = test: Synergistic antibacterial activity against multidrug-resistant Klebsiella pneumoniae 116381 after 18 hrs in presence of minocycline by checkerboard assay; assay type: functional; conditions: Klebsiella pneumoniae, 116381, 18 h
Outline: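 Checkerboard in Mueller-Hinton broth: antibiotic serially diluted along one axis and adjuvant along the other (10 × 7 matrix). Inoculum was overnight culture set to 0.5 McFarland in saline, then diluted 1:50 in broth. Incubated 18 h at 37 °C. MIC was the lowest concentration with no growth. FIC index is the sum of both FICs (combination concentration ÷ MIC alone); ≤0.5 counted as synergy.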

Acinetobacter baumannii [4] = test: Synergistic antibacterial activity against multidrug-resistant Acinetobacter baumannii AB030 after 18 hrs in presence of rifampicin by checkerboard assay; assay type: functional; conditions: AB030, 18 h
Outline: (§3)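 Checkerboard in MHB with a 10 × 7 matrix: antibiotic serially diluted along one axis, adjuvant along the other. Inoculum was a 1:50 dilution of a 0.5 McFarland suspension, incubated 18 h at 37 °C and read on a plate reader. Each FIC is the concentration in a no-growth well divided by the MIC alone; FIC index is their sum, with ≤0.5 taken as synergy.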

Acinetobacter baumannii [5] = test: Antibacterial activity against multidrug-resistant Acinetobacter baumannii 110193 after 18 hrs by microtiter dilution assay; assay type: functional; conditions: Acinetobacter baumannii, 110193, 18 h
Outline: (§4)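 Broth microdilution following CLSI guidelines. An overnight culture was adjusted to 0.5 McFarland in saline, then diluted 1:50 in Mueller-Hinton broth. This inoculum was added in equal volume to 2-fold serial dilutions of agent in MHB and incubated 18 h at 37 °C. MIC was the lowest concentration with no visible growth.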

Acinetobacter baumannii [6] = test: Potentiation of minocycline-induced antibacterial activity against multidrug-resistant Acinetobacter baumannii AB031 at 4 ug/ml after 18 hrs by checkerboard assay; assay type: functional; outline: as §2
Pseudomonas aeruginosa [7] = test: Potentiation of rifampicin-induced antibacterial activity against multidrug/extremely drug-resistant/colistin-resistant Pseudomonas aeruginosa isolate 91433 at 4 ug/ml after 18 hrs by checkerboard assay; assay type: functional; outline: as §2
Pseudomonas aeruginosa [8] = test: Bactericidal activity against Pseudomonas aeruginosa PAO1 at 4 times antibacterial MIC after 10 mins; assay type: functional
Outline: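 Time-kill with P. aeruginosa PAO1. A 0.5 McFarland suspension was diluted 1:50 in LB broth and exposed to agent in PBS (pH 7.2) at 1/2×, 1×, 2× or 4× MIC at 37 °C for 6 h. Samples at 0, 10, 30, 60, 90, 120, 240 and 360 min were serially diluted in PBS, plated on LB agar, and colonies counted after 20 h at 37 °C.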

Escherichia coli = test: Antibacterial activity against gentamicin/tobramycin/ciprofloxacin-resistant Escherichia coli isolate CANWARD-2011 97615 harboring AAC3-2A after 18 hrs by microtiter dilution assay; assay type: functional; conditions: isolate CANWARD-2011 97615, 18 h; outline: as §4
Pseudomonas aeruginosa [9] = test: Antibacterial activity against Pseudomonas aeruginosa PAO1 after 18 hrs by microtiter dilution assay; assay type: functional; conditions: PAO1, 18 h; outline: as §4
[10] = Cytotoxicity against human DU145 cells assessed as cell viability at 20 uM after 48 hrs by MTS assay relative to control; assay type: cell-based, DU-145; conditions: read-out: Activity
Outline: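 DU145 and JIMT-1 grown in DMEM with 10% FBS and penicillin/streptomycin at 37 °C, 5% CO2. 7500–9000 cells/well were seeded for 24 h, then treated at 2.5–30 µM (final) for 48 h. MTS reagent (20% v/v) added for 4 h and OD read at 490 nm after blank subtraction; viability expressed relative to vehicle control.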

Pseudomonas aeruginosa [11] = test: Potentiation of rifampicin-induced antibacterial activity against multidrug/extremely drug-resistant/colistin-susceptible Pseudomonas aeruginosa isolate 101885 assessed as fold reduction in rifampicin MIC at 4 ug/ml after 18 hrs by checkerboard assay relative to control; assay type: functional; outline: as §1
Pseudomonas aeruginosa [12] = test: Potentiation of rifampicin-induced antibacterial activity against multidrug/extremely drug-resistant/colistin-resistant Pseudomonas aeruginosa isolate 101243 at 4 ug/ml after 18 hrs by checkerboard assay; assay type: functional; outline: as §2
Acinetobacter baumannii [13] = test: Synergistic antibacterial activity against multidrug-resistant Acinetobacter baumannii AB031 after 18 hrs in presence of minocycline by checkerboard assay; assay type: functional; conditions: AB031, 18 h; outline: as §3
Pseudomonas aeruginosa [14] = test: Antibacterial activity against multidrug/extremely drug-resistant/colistin-resistant Pseudomonas aeruginosa isolate 91433 after 18 hrs by microtiter dilution assay; assay type: functional; conditions: isolate 91433, 18 h; outline: as §4
Pseudomonas aeruginosa [15] = test: Antibacterial activity against multidrug/extremely drug-resistant/colistin-susceptible Pseudomonas aeruginosa isolate 100036 after 18 hrs by microtiter dilution assay; assay type: functional; conditions: isolate 100036, 18 h; outline: as §4
Pseudomonas aeruginosa [16] = test: Potentiation of erythromycin-induced antibacterial activity against Pseudomonas aeruginosa PAO1 at 4 ug/ml after 18 hrs by checkerboard assay; assay type: functional; outline: as §2
Pseudomonas aeruginosa [17] = test: Potentiation of minocycline-induced antibacterial activity against Pseudomonas aeruginosa PAO750 harboring RND efflux pump/OpmH deletion mutant after 18 hrs by checkerboard assay; assay type: functional; outline: as §3
Pseudomonas aeruginosa [18] = test: Potentiation of minocycline-induced antibacterial activity against multidrug/extremely drug-resistant/colistin-resistant Pseudomonas aeruginosa isolate 91433 at 4 ug/ml after 18 hrs by checkerboard assay; assay type: functional; outline: as §2
Enterobacter cloacae = test: Synergistic antibacterial activity against multidrug-resistant Enterobacter cloacae 117029 after 18 hrs in presence of minocycline by checkerboard assay; assay type: functional; conditions: Enterobacter cloacae, 117029, 18 h; outline: as §3
Pseudomonas aeruginosa [19] = test: Potentiation of colistin-induced antibacterial activity against Pseudomonas aeruginosa PAO1 at 4 ug/ml after 18 hrs by checkerboard assay; assay type: functional; outline: as §2

Cl.Cl.Cl.Cl.Cl.Cl.Cl.NCCCC[C@H](N)C(=O)N(CCCCCCCCCCCCO[C@@H]1[C@@H](O[C@H]2O[C@H](CO)[C@@H](O)[C@H](N)[C@H]2O)[C@H](N)C[C@H](N)[C@H]1O[C@H]1O[C@H](CN)[C@@H](O)C[C@H]1N)Cc1c2ccccc2c(Cl)c2ccccc12
MIC (Enterococcus faecalis): 16 µg/mL
fold change (FC) (Pseudomonas aeruginosa [1]): 128
fractional inhibitory concentration index (FICI) (Pseudomonas aeruginosa [2]): 0.079
fold change (FC) (Pseudomonas aeruginosa [3]): 4
MIC (Klebsiella pneumoniae): 16 µg/mL
MIC (Acinetobacter baumannii [4]): 8 µg/mL
MIC (Acinetobacter baumannii [5]): 16 µg/mL
fractional inhibitory concentration index (FICI) (Acinetobacter baumannii [6]): 0.625
fractional inhibitory concentration index (FICI) (Pseudomonas aeruginosa [7]): 0.5
Activity (Pseudomonas aeruginosa [8]): Active
MIC (Escherichia coli): 32 µg/mL
MIC (Pseudomonas aeruginosa [9]): 32 µg/mL
viability at 48 h, 20 µM [10]: > 50%
fold change (FC) (Pseudomonas aeruginosa [11]): 128
fractional inhibitory concentration index (FICI) (Pseudomonas aeruginosa [12]): 0.188
MIC (Acinetobacter baumannii [13]): 2 µg/mL
MIC (Pseudomonas aeruginosa [14]): 8 µg/mL
MIC (Pseudomonas aeruginosa [15]): 32 µg/mL
fractional inhibitory concentration index (FICI) (Pseudomonas aeruginosa [16]): 0.156
fractional inhibitory concentration index (FICI) (Pseudomonas aeruginosa [17]): 0.75
fractional inhibitory concentration index (FICI) (Pseudomonas aeruginosa [18]): 0.266
MIC (Enterobacter cloacae): 8 µg/mL
fractional inhibitory concentration index (FICI) (Pseudomonas aeruginosa [19]): 1.031
